# According to ChEMBL document CHEMBL4033712, “Synthesis and biological evaluation of new C-12(α/β)-(N-) sulfamoyl-phenylamino-14-deoxy-andrographolide derivatives as potent anti-cancer agents” (Bioorg Med Chem Lett, 2017):
# What was measured:
# Type in all cases: functional
# [1] = system: KM12; experiment: Growth inhibition of human KM12 cells incubated for 48 hrs by sulforhodamine B assay; conditions: KM12, 48 h
# In short: (§1)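 NCI-60 five-dose screen at 0.01, 0.1, 1, 10 and 100 µM, 48 h incubation, sulforhodamine B end point. GI50 (50% decrease in net growth), TGI (total growth inhibition) and LC50 (net 50% loss of initial cells) taken from log concentration versus % growth inhibition curves.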
# [2] = system: CAKI-1; experiment: Growth inhibition of human Caki1 cells incubated for 48 hrs by sulforhodamine B assay; conditions: CAKI-1, 48 h; in short: as §1
# [3] = system: K562; experiment: Growth inhibition of human K562 cells incubated for 48 hrs by sulforhodamine B assay; conditions: K562, 48 h; in short: as §1
# [4] = system: RXF 393; experiment: Growth inhibition of human RXF393 cells incubated for 48 hrs by sulforhodamine B assay; conditions: RXF 393, 48 h
# In short: (§2)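 NCI 60 human tumour cell line panel, five-dose study at 0.01, 0.1, 1, 10 and 100 µM, 48 h incubation. Sulforhodamine B protein-binding dye end point. GI50 (50% decrease in net cell growth), TGI (total growth inhibition) and LC50 (net 50% loss of initial cells) read from log concentration versus % growth inhibition curves.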
# [5] = system: SK-MEL-2; experiment: Growth inhibition of human SK-MEL-2 cells incubated for 48 hrs by sulforhodamine B assay; conditions: SK-MEL-2, 48 h; in short: as §2
# [6] = system: SF-539; experiment: Anticancer activity against human SF539 cells assessed as cell growth at 10 uM after 48 hrs by sulforhodamine B assay relative to control; conditions: SF-539, 48 h, read-out: Activity
# In short: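 Single-dose NCI-60 panel screen: compound added at 10 µM and the culture incubated 48 h. The end point was read by protein staining with sulforhodamine B. The value is percent growth of treated cells relative to untreated control cells, reported as a mean graph across the panel.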
# [7] = system: SR; experiment: Growth inhibition of human SR cells incubated for 48 hrs by sulforhodamine B assay; in short: as §2
# [8] = system: SF-268; experiment: Growth inhibition of human SF268 cells incubated for 48 hrs by sulforhodamine B assay; conditions: SF-268, 48 h; in short: as §2
# [9] = system: Hs-578T; experiment: Growth inhibition of human Hs 578T cells incubated for 48 hrs by sulforhodamine B assay; in short: as §1
# [10] = system: TK-10; experiment: Growth inhibition of human TK10 cells incubated for 48 hrs by sulforhodamine B assay; conditions: TK-10, 48 h; in short: as §2
# [11] = system: HOP-92; experiment: Growth inhibition of human HOP92 cells incubated for 48 hrs by sulforhodamine B assay; conditions: HOP-92, 48 h; in short: as §1
# [12] = system: SF-295; experiment: Growth inhibition of human SF295 cells incubated for 48 hrs by sulforhodamine B assay; conditions: SF-295, 48 h; in short: as §2
# [13] = system: NCI-H226; experiment: Growth inhibition of human NCI-H226 cells incubated for 48 hrs by sulforhodamine B assay; conditions: NCI-H226, 48 h; in short: as §1
# [14] = system: CCRF-CEM; experiment: Growth inhibition of human CCRF-CEM cells incubated for 48 hrs by sulforhodamine B assay; in short: as §1
# [15] = system: BT-549; experiment: Growth inhibition of human BT549 cells incubated for 48 hrs by sulforhodamine B assay; conditions: BT-549, 48 h; in short: as §1
# [16] = system: UACC-257; experiment: Growth inhibition of human UACC257 cells incubated for 48 hrs by sulforhodamine B assay; conditions: UACC-257, 48 h; in short: as §2
# [17] = system: SK-MEL-5; experiment: Growth inhibition of human SK-MEL-5 cells incubated for 48 hrs by sulforhodamine B assay; conditions: SK-MEL-5, 48 h; in short: as §2
# [18] = system: SW-620; experiment: Growth inhibition of human SW620 cells incubated for 48 hrs by sulforhodamine B assay; conditions: SW-620, 48 h; in short: as §2
# [19] = system: HOP-62; experiment: Growth inhibition of human HOP62 cells incubated for 48 hrs by sulforhodamine B assay; conditions: HOP-62, 48 h; in short: as §1
# [20] = system: SNB-75; experiment: Growth inhibition of human SNB75 cells incubated for 48 hrs by sulforhodamine B assay; conditions: SNB-75, 48 h; in short: as §2
# [21] = system: T47D; experiment: Growth inhibition of human T47D cells incubated for 48 hrs by sulforhodamine B assay; in short: as §2
# [22] = system: NCI-H460; experiment: Growth inhibition of human NCI-H460 cells incubated for 48 hrs by sulforhodamine B assay; conditions: NCI-H460, 48 h; in short: as §1
# [23] = system: COLO 205; experiment: Growth inhibition of human COLO205 cells incubated for 48 hrs by sulforhodamine B assay; conditions: COLO 205, 48 h; in short: as §1
# [24] = system: HCT-116; experiment: Growth inhibition of human HCT116 cells incubated for 48 hrs by sulforhodamine B assay; conditions: HCT-116, 48 h; in short: as §1
# [25] = system: PC-3; experiment: Growth inhibition of human PC3 cells incubated for 48 hrs by sulforhodamine B assay; conditions: PC-3, 48 h; in short: as §1
# [26] = system: MDA-MB-435; experiment: Growth inhibition of human MDA-MB-435 cells incubated for 48 hrs by sulforhodamine B assay; conditions: MDA-MB-435, 48 h; in short: as §1
# [27] = system: ACHN; experiment: Growth inhibition of human ACHN cells incubated for 48 hrs by sulforhodamine B assay; in short: as §1
# [28] = system: U-251; experiment: Growth inhibition of human U251 cells incubated for 48 hrs by sulforhodamine B assay; conditions: U-251, 48 h; in short: as §2
# [29] = read-out: LC50 (the source's name)
smiles,measurement,setting,value
C=C1CC[C@@H]2[C@](C)(COC(C)=O)[C@H](OC(C)=O)CC[C@@]2(C)[C@H]1CC(Nc1ccc(S(=O)(=O)Nc2cc(C)on2)cc1)C1=CCOC1=O (stereo partly specified),GI50,[1],1.83 µM
same,TGI,[1],3.69 µM
same,CC50,[1]; [29],7.42 µM
same,GI50,[2],4.14 µM
same,TGI,[2],14.7 µM
same,CC50,[2]; [29],38.6 µM
same,GI50,[3],1.57 µM
same,TGI,[3],8.42 µM
same,CC50,[3]; [29],> 100 µM
same,GI50,[4],2.05 µM
same,TGI,[4],3.84 µM
same,CC50,[4]; [29],7.22 µM
same,GI50,[5],2.04 µM
same,TGI,[5],4.4 µM
same,CC50,[5]; [29],9.49 µM
same,growth at 10 µM,[6],6.3%
same,GI50,[7],0.37 µM
same,TGI,[7],3.36 µM
same,CC50,[7]; [29],> 100 µM
same,GI50,[8],2.35 µM
same,TGI,[8],6.11 µM
same,CC50,[8]; [29],32.9 µM
same,GI50,[9],3.92 µM
same,LC50,[9],> 100 µM
same,TGI,[9],26.7 µM
same,GI50,[10],3.04 µM
same,TGI,[10],7.11 µM
same,CC50,[10]; [29],23.8 µM
same,GI50,[11],3.07 µM
same,TGI,[11],8 µM
same,CC50,[11]; [29],28 µM
same,GI50,[12],8.13 µM
same,TGI,[12],21 µM
same,CC50,[12]; [29],47.7 µM
same,GI50,[13],1.81 µM
same,TGI,[13],3.85 µM
same,GI50,[14],0.47 µM
same,TGI,[14],2.71 µM
same,CC50,[14]; [29],> 100 µM
same,GI50,[15],1.79 µM
same,TGI,[15],3.47 µM
same,CC50,[15]; [29],6.73 µM
same,GI50,[16],2.95 µM
same,TGI,[16],6.19 µM
same,CC50,[16]; [29],18.7 µM
same,GI50,[17],2.11 µM
same,TGI,[17],4.65 µM
same,CC50,[17]; [29],11.7 µM
same,GI50,[18],1.32 µM
same,TGI,[18],2.91 µM
same,CC50,[18]; [29],6.44 µM
same,GI50,[19],8.88 µM
same,TGI,[19],22.9 µM
same,CC50,[19]; [29],56.9 µM
same,GI50,[20],2.03 µM
same,TGI,[20],11.5 µM
same,CC50,[20]; [29],33.9 µM
same,GI50,[21],2.8 µM
same,TGI,[21],7.37 µM
same,CC50,[21]; [29],> 100 µM
same,GI50,[22],2.35 µM
same,TGI,[22],5.7 µM
same,CC50,[22]; [29],27.7 µM
same,GI50,[23],1.97 µM
same,TGI,[23],4.34 µM
same,CC50,[23]; [29],9.55 µM
same,GI50,[24],1.12 µM
same,TGI,[24],2.39 µM
same,CC50,[24]; [29],5.1 µM
same,GI50,[25],1.98 µM
same,TGI,[25],4.31 µM
same,CC50,[25]; [29],9.4 µM
same,GI50,[26],1.74 µM
same,TGI,[26],4.37 µM
same,CC50,[26]; [29],12.5 µM
same,GI50,[27],1.71 µM
same,TGI,[27],3.48 µM
same,CC50,[27]; [29],7.05 µM
same,GI50,[28],1.89 µM
same,TGI,[28],3.4 µM
same,CC50,[28]; [29],6.12 µM
